Measurements reported in ChEMBL document CHEMBL1131215, “Anhydrolide macrolides. 1. Synthesis and antibacterial activity of 2,3-anhydro-6-O-methyl 11,12-carbamate erythromycin A analogues” (1998).
Converted amounts (≈) assume the structure as drawn.

Experiments:
Format in all cases: functional
Haemophilus influenzae = assay: In vitro antibacterial activity against DILL strain of Haemophilus influenzae.
In short: (§1)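 MIC determined by standard agar dilution; values in μg/mL.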

Staphylococcus aureus [1] = assay: In vitro antibacterial activity against 6538P strain of Staphylococcus aureus; in short: as §1
Staphylococcus aureus [2] = assay: In vitro antibacterial activity against A5177 strain of Staphylococcus aureus; in short: as §1
Streptococcus pneumoniae [3] = assay: In vitro antibacterial activity against 5649 strain of Streptococcus pneumoniae; in short: as §1
Streptococcus pneumoniae [4] = assay: In vitro antibacterial activity against ATCC 6303 strain of Streptococcus pneumoniae; in short: as §1
Streptococcus pyogenes [5] = assay: In vitro antibacterial activity against PIU 2548 strain of Streptococcus pyogenes; in short: as §1
Streptococcus pyogenes [6] = assay: In vitro antibacterial activity against 930 strain of Streptococcus pyogenes; in short: as §1
[7] = In vitro antibacterial activity against A-5278 strain of Staphylococcus aureus; in short: as §1
Streptococcus pneumoniae [8] = assay: In vitro antibacterial activity against 5979 strain of Streptococcus pneumoniae; in short: as §1
[9] = Streptococcus pneumoniae, ATCC 6303

| Compound | MIC (Haemophilus influenzae) [µg/mL] | MIC (Staphylococcus aureus [1]; Staphylococcus aureus) [µg/mL] | MIC (Staphylococcus aureus [2]; Staphylococcus aureus) [µg/mL] | MIC (Streptococcus pneumoniae [3]; Streptococcus pneumoniae) [µg/mL] | MIC (Streptococcus pneumoniae [4]; [9]) [µg/mL] | MIC (Streptococcus pyogenes [5]; Streptococcus pyogenes) [µg/mL] | MIC (Streptococcus pyogenes [6]; Streptococcus pyogenes) [µg/mL] | also measured |
| --- | --- | --- | --- | --- | --- | --- | --- | --- |
| CC[C@H]1OC(=O)/C(C)=C/[C@H](C)[C@@H](O[C@@H]2O[C@H](C)C[C@H](N(C)C)[C@H]2O)[C@@](C)(OC)C[C@@H](C)C(=O)[C@H](C)[C@H]2N(CCCOc3ccncc3)C(=O)O[C@]12C | 16 (≈ 21.9 µM) | 0.39 (≈ 0.533 µM) | 0.39 (≈ 0.533 µM) | 1 (≈ 1.37 µM) | 0.03 (≈ 0.041 µM) | 0.2 (≈ 0.273 µM) |  |  |
| CC[C@H]1OC(=O)/C(C)=C/[C@H](C)[C@@H](O[C@@H]2O[C@H](C)C[C@H](N(C)C)[C@H]2O)[C@@](C)(OC)C[C@@H](C)C(=O)[C@H](C)[C@H]2N(Cc3ccccc3)C(=O)O[C@]12C |  | 0.78 (≈ 1.14 µM) | 0.78 (≈ 1.14 µM) | 2 (≈ 2.91 µM) | 0.25 (≈ 0.364 µM) | 0.2 (≈ 0.291 µM) |  |  |
| CC[C@H]1OC(=O)/C(C)=C/[C@H](C)[C@@H](O[C@@H]2O[C@H](C)C[C@H](N(C)C)[C@H]2O)[C@@](C)(OC)C[C@@H](C)C(=O)[C@H](C)[C@H]2N(CCc3ccc(N)cc3)C(=O)O[C@]12C | 32 (≈ 44.7 µM) | 1.56 (≈ 2.18 µM) | 0.78 (≈ 1.09 µM) | 2 (≈ 2.79 µM) | 0.5 (≈ 0.698 µM) | 0.2 (≈ 0.279 µM) |  |  |
| CC[C@H]1OC(=O)/C(C)=C/[C@H](C)[C@@H](O[C@@H]2O[C@H](C)C[C@H](N(C)C)[C@H]2O)[C@@](C)(OC)C[C@@H](C)C(=O)[C@H](C)[C@H]2NC(=O)O[C@@]21C (stereo in doubt; 7) |  |  |  |  |  |  |  | MIC (Staphylococcus aureus [1]): 25 µg/mL (≈ 41.9 µM); MIC (Streptococcus pyogenes [5]): 6.2 µg/mL (≈ 10.4 µM) |
| CC[C@H]1OC(=O)/C(C)=C/[C@H](C)[C@@H](O[C@@H]2O[C@H](C)C[C@H](N(C)C)[C@H]2O)[C@@](C)(OC)C[C@@H](C)C(=O)[C@H](C)[C@H]2N(CCc3ccc(O)cc3)C(=O)O[C@]12C | 16 (≈ 22.3 µM) | 0.78 (≈ 1.09 µM) | 0.78 (≈ 1.09 µM) | 0.5 (≈ 0.697 µM) | 0.125 (≈ 0.174 µM) | 0.39 (≈ 0.544 µM) |  |  |
| CC[C@H]1OC(=O)/C(C)=C/[C@H](C)[C@@H](O[C@@H]2O[C@H](C)C[C@H](N(C)C)[C@H]2O)[C@@](C)(OC)C[C@@H](C)C(=O)[C@H](C)[C@H]2N(C(C)C)C(=O)O[C@]12C |  | 12.5 (≈ 19.6 µM) | 12.5 (≈ 19.6 µM) | 2 (≈ 3.13 µM) | 2 (≈ 3.13 µM) | 1.56 (≈ 2.44 µM) |  |  |
| CCOCCCN1C(=O)O[C@]2(C)[C@@H](CC)OC(=O)/C(C)=C/[C@H](C)[C@@H](O[C@@H]3O[C@H](C)C[C@H](N(C)C)[C@H]3O)[C@@](C)(OC)C[C@@H](C)C(=O)[C@H](C)[C@@H]12 |  | 1.56 (≈ 2.28 µM) | 1.56 (≈ 2.28 µM) | 2 (≈ 2.93 µM) | 0.25 (≈ 0.366 µM) | 0.39 (≈ 0.571 µM) |  |  |
| CC[C@H]1OC(=O)/C(C)=C/[C@H](C)[C@@H](O[C@@H]2O[C@H](C)C[C@H](N(C)C)[C@H]2O)[C@@](C)(OC)C[C@@H](C)C(=O)[C@H](C)[C@H]2N(CCCc3cnc4ccccc4c3)C(=O)O[C@]12C | 32 (≈ 41.8 µM) | 1.56 (≈ 2.04 µM) |  | 4 (≈ 5.22 µM) | 0.25 (≈ 0.326 µM) | 0.39 (≈ 0.509 µM) |  |  |
| C=COCCCN1C(=O)O[C@]2(C)[C@@H](CC)OC(=O)/C(C)=C/[C@H](C)[C@@H](O[C@@H]3O[C@H](C)C[C@H](N(C)C)[C@H]3O)[C@@](C)(OC)C[C@@H](C)C(=O)[C@H](C)[C@@H]12 | 64 (≈ 94 µM) | 3.1 (≈ 4.55 µM) | 3.1 (≈ 4.55 µM) | 2 (≈ 2.94 µM) | 0.5 (≈ 0.734 µM) | 0.39 (≈ 0.573 µM) |  |  |
| CC[C@H]1OC(=O)/C(C)=C/[C@H](C)[C@@H](O[C@@H]2O[C@H](C)C[C@H](N(C)C)[C@H]2O)[C@@](C)(OC)C[C@@H](C)C(=O)/C(C)=C/[C@]1(C)OC(=O)NCCCOc1ccc2ccccc2c1 |  | 6.2 (≈ 7.94 µM) | 3.1 (≈ 3.97 µM) |  |  | 6.2 (≈ 7.94 µM) | 25 (≈ 32 µM) | MIC ([7]; Staphylococcus aureus): 50 µg/mL (≈ 64 µM) |
| CC[C@H]1OC(=O)[C@H](C)[C@@H](O[C@H]2C[C@@](C)(OC)[C@@H](O)[C@H](C)O2)[C@H](C)[C@@H](O[C@@H]2O[C@H](C)C[C@H](N(C)C)[C@H]2O)[C@](C)(O)C[C@@H](C)C(=O)[C@H](C)[C@@H](O)[C@]1(C)O [ERYTHROMYCIN] | 4 (≈ 5.45 µM) | 0.2 (≈ 0.273 µM) | 3.1 (≈ 4.22 µM) | 8 (≈ 10.9 µM) |  | 3.1 (≈ 4.22 µM) |  | MIC (Streptococcus pneumoniae [4]): 0.06 µg/mL (≈ 0.0818 µM) |
| CC[C@H]1OC(=O)/C(C)=C/[C@H](C)[C@@H](O[C@@H]2O[C@H](C)C[C@H](N(C)C)[C@H]2O)[C@@](C)(OC)C[C@@H](C)C(=O)[C@H](C)[C@H]2N(CCCN(C)c3ccccc3)C(=O)O[C@]12C | > 64 | 6.2 (≈ 8.33 µM) |  | < 0.004 | < 0.004 | 0.39 (≈ 0.524 µM) |  |  |
| CC[C@H]1OC(=O)/C(C)=C/[C@H](C)[C@@H](O[C@@H]2O[C@H](C)C[C@H](N(C)C)[C@H]2O)[C@@](C)(OC)C[C@@H](C)C(=O)/C(C)=C/[C@]1(C)OC(=O)OC |  | 25 (≈ 40.9 µM) | 25 (≈ 40.9 µM) |  |  | 25 (≈ 40.9 µM) | 50 (≈ 81.7 µM) |  |
| CC[C@H]1OC(=O)/C(C)=C/[C@H](C)[C@@H](O[C@@H]2O[C@H](C)C[C@H](N(C)C)[C@H]2O)[C@@](C)(OC)C[C@@H](C)C(=O)[C@H](C)[C@H]2N(CCCOc3ccc(Cl)cc3)C(=O)O[C@]12C |  | 0.78 (≈ 1.02 µM) |  | 0.03 (≈ 0.0392 µM) | < 0.004 | 0.39 (≈ 0.51 µM) | 12.5 (≈ 16.3 µM) | MIC ([7]; Staphylococcus aureus): 50 µg/mL (≈ 65.3 µM) |
| CC[C@H]1OC(=O)/C(C)=C/[C@H](C)[C@@H](O[C@@H]2O[C@H](C)C[C@H](N(C)C)[C@H]2O)[C@@](C)(OC)C[C@@H](C)C(=O)[C@H](C)[C@H]2N(CCc3ccc(OCc4ccccc4)c(OCc4ccccc4)c3)C(=O)O[C@]12C |  |  |  | 4 (≈ 4.38 µM) | 1 (≈ 1.1 µM) |  |  | MIC (Streptococcus pneumoniae [8]): 8 µg/mL (≈ 8.76 µM) |
| CC[C@H]1OC(=O)/C(C)=C/[C@H](C)[C@@H](O[C@@H]2O[C@H](C)C[C@H](N(C)C)[C@H]2O)[C@@](C)(OC)C[C@@H](C)[C@@H]2NCCN3C(=O)O[C@@]1(C)[C@H]3[C@H]2C | > 64 | 12.5 (≈ 20 µM) | 6.2 (≈ 9.94 µM) | 2 (≈ 3.21 µM) | 1 (≈ 1.6 µM) | 1.56 (≈ 2.5 µM) |  | MIC (Streptococcus pneumoniae [8]): > 64 µg/mL |
| CC[C@H]1OC(=O)/C(C)=C/[C@H](C)[C@@H](O[C@@H]2O[C@H](C)C[C@H](N(C)C)[C@H]2O)[C@@](C)(OC)C[C@@H](C)C(=O)[C@H](C)[C@H]2N(CCCOc3cccc4cccnc34)C(=O)O[C@]12C | 8 (≈ 10.2 µM) | 1.56 (≈ 1.99 µM) |  | 2 (≈ 2.56 µM) | < 0.004 | 0.2 (≈ 0.256 µM) |  | MIC (Streptococcus pneumoniae [8]): > 16 µg/mL |
| CC[C@H]1OC(=O)/C(C)=C/[C@H](C)[C@@H](O[C@@H]2O[C@H](C)C[C@H](N(C)C)[C@H]2O)[C@@](C)(OC)C[C@@H](C)C(=O)[C@H](C)[C@H]2N(CCNCc3ccccc3)C(=O)O[C@]12C | > 64 | 6.2 (≈ 8.49 µM) |  | 2 (≈ 2.74 µM) | 0.03 (≈ 0.0411 µM) | 3.1 (≈ 4.25 µM) | 50 (≈ 68.5 µM) |  |
| CC[C@H]1OC(=O)/C(C)=C/[C@H](C)[C@@H](O[C@@H]2O[C@H](C)C[C@H](N(C)C)[C@H]2O)[C@@](C)(OC)C[C@@H](C)C(=O)[C@H](C)[C@H]2N(CCCCc3ccccc3)C(=O)O[C@]12C | 32 (≈ 43.9 µM) | 0.39 (≈ 0.535 µM) | 0.39 (≈ 0.535 µM) |  |  | 0.39 (≈ 0.535 µM) | 12.5 (≈ 17.1 µM) | MIC ([7]; Staphylococcus aureus): 50 µg/mL (≈ 68.6 µM) |
| CC[C@H]1OC(=O)/C(C)=C/[C@H](C)[C@@H](O[C@@H]2O[C@H](C)C[C@H](N(C)C)[C@H]2O)[C@@](C)(OC)C[C@@H](C)C(=O)[C@H](C)[C@H]2N(CCc3ccc(Oc4ccccc4)cc3)C(=O)O[C@]12C (stereo in doubt; 15) |  |  |  |  |  |  |  | MIC (Staphylococcus aureus [1]): 25 µg/mL (≈ 31.5 µM); MIC (Staphylococcus aureus [2]): 25 µg/mL (≈ 31.5 µM); MIC (Streptococcus pneumoniae [3]): 8 µg/mL (≈ 10.1 µM); MIC (Streptococcus pyogenes [6]): 6.2 µg/mL (≈ 7.82 µM); MIC (Streptococcus pneumoniae [4]): 4 µg/mL (≈ 5.04 µM); MIC (Streptococcus pyogenes [5]): 3.1 µg/mL (≈ 3.91 µM); MIC [7]: 12.5 µg/mL (≈ 15.8 µM) |
| CC[C@H]1OC(=O)/C(C)=C/[C@H](C)[C@@H](O[C@@H]2O[C@H](C)C[C@H](N(C)C)[C@H]2O)[C@@](C)(OC)C[C@@H](C)C(=O)[C@H](C)[C@H]2N(CCCc3ccccc3)C(=O)O[C@]12C (stereo in doubt; 11) |  |  |  |  |  |  | 25 (≈ 35 µM) | MIC (Staphylococcus aureus [1]): 25 µg/mL (≈ 35 µM); MIC (Staphylococcus aureus [2]): 25 µg/mL (≈ 35 µM); MIC (Streptococcus pyogenes [5]): 6.2 µg/mL (≈ 8.67 µM) |
| CC[C@H]1OC(=O)/C(C)=C/[C@H](C)[C@@H](O[C@@H]2O[C@H](C)C[C@H](N(C)C)[C@H]2O)[C@@](C)(OC)C[C@@H](C)C(=O)[C@H](C)[C@H]2N(CCCOc3ccccc3)C(=O)O[C@]12C | 16 (≈ 21.9 µM) | 0.39 (≈ 0.534 µM) | 0.39 (≈ 0.534 µM) |  |  | 0.39 (≈ 0.534 µM) | 25 (≈ 34.2 µM) | MIC ([7]; Staphylococcus aureus): 50 µg/mL (≈ 68.4 µM) |
